Measurements taken from ChEMBL document CHEMBL3407400, “Design, synthesis and biological evaluations of chirally pure 1,2,3,4-tertrahydroisoquinoline analogs as anti-cancer agents” (Eur J Med Chem, 2015).
Activity calls are given as the source filed them. The rule behind the calls is not given here.

Tested on: DU-145
Experiment: Induction of apoptosis in human DU145 cells assessed as necrotic cells at 0.5 uM after 48 hrs by annexin V FITC/PI dual staining assay (reference value: 0.31 %)
Type: functional
Conditions: not given

SMILES	Activity
Cc1ccc(S(=O)(=O)N2CC(=O)N3Cc4ccccc4[C@@H](OCc4ccccc4)[C@@H]3C2)cc1	0.63%
Cc1ccc(S(=O)(=O)N2C[C@H]3[C@H](OCc4ccccc4)c4ccccc4CN3C(=O)[C@@H]2C)cc1	0.82%

Tested on: DU-145
Experiment: Disruption of microtubule network in human DU145 cells at 50 uM after 48 hrs by immunohistochemistry analysis
Type: cell-based
Conditions: not given

SMILES	Activity
Cc1ccc(S(=O)(=O)N2CC(=O)N3Cc4ccccc4[C@@H](OCc4ccccc4)[C@@H]3C2)cc1	Active
Cc1ccc(S(=O)(=O)N2C[C@H]3[C@H](OCc4ccccc4)c4ccccc4CN3C(=O)[C@@H]2C)cc1	Active

Tested on: DU-145
Experiment: Induction of apoptosis in human DU145 cells assessed as down regulation of Bcl2 at 0.5 uM after 48 hrs by Western blot analysis relative to control
Type: functional, cell-based
Conditions: not given

SMILES	Activity
Cc1ccc(S(=O)(=O)N2CC(=O)N3Cc4ccccc4[C@@H](OCc4ccccc4)[C@@H]3C2)cc1	Active
Cc1ccc(S(=O)(=O)N2C[C@H]3[C@H](OCc4ccccc4)c4ccccc4CN3C(=O)[C@@H]2C)cc1	Active

Tested on: DU-145
Experiment: Cell cycle arrest in human DU145 cells assessed as G2/M phase at 1 uM after 48 hrs by propidium iodide based flow cytometry (reference value: 6.75 %)
Type: functional
Conditions: not given

SMILES	Activity
Cc1ccc(S(=O)(=O)N2CC(=O)N3Cc4ccccc4[C@@H](OCc4ccccc4)[C@@H]3C2)cc1	44.17%
Cc1ccc(S(=O)(=O)N2C[C@H]3[C@H](OCc4ccccc4)c4ccccc4CN3C(=O)[C@@H]2C)cc1	40.27%

Tested on: DU-145
Experiment: Induction of apoptosis in human DU145 cells assessed as up regulation of Bax at 0.5 uM after 48 hrs by Western blot analysis relative to control
Type: functional, cell-based
Conditions: not given

SMILES	Activity
Cc1ccc(S(=O)(=O)N2CC(=O)N3Cc4ccccc4[C@@H](OCc4ccccc4)[C@@H]3C2)cc1	Active
Cc1ccc(S(=O)(=O)N2C[C@H]3[C@H](OCc4ccccc4)c4ccccc4CN3C(=O)[C@@H]2C)cc1	Active

Tested on: A549
Experiment: Anticancer activity against human A549 cells after 48 hrs by MTT assay
Type: functional, cell-based
Conditions: A549, 48 h
In short: (§1)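 Cell lines held in DMEM or MEM with 10% FBS and antibiotic-antimycotic at 37 °C, 5% CO2. Cells seeded at 1 × 10⁴ per well in DMEM with 10% FBS and left 24 h. Compounds diluted in medium and added alongside vehicle control for 48 h. MTT (5 mg/mL) added for 4 h, formazan dissolved in DMSO, absorbance read at 570 nm.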

IC50	SMILES
1.26 µM	Cc1ccc(S(=O)(=O)N2CC(=O)N3Cc4ccccc4[C@@H](OCc4ccccc4)[C@@H]3C2)cc1
2.45 µM	Cc1ccc(S(=O)(=O)N2C[C@H]3[C@H](OCc4ccccc4)c4ccccc4CN3C(=O)[C@@H]2C)cc1

Tested on: MCF7
Experiment: Anticancer activity against human MCF7 cells after 48 hrs by MTT assay
Type: functional, cell-based
Conditions: MCF7, 48 h
In short: as §1

IC50	SMILES
2.51 µM	Cc1ccc(S(=O)(=O)N2CC(=O)N3Cc4ccccc4[C@@H](OCc4ccccc4)[C@@H]3C2)cc1
5.49 µM	Cc1ccc(S(=O)(=O)N2C[C@H]3[C@H](OCc4ccccc4)c4ccccc4CN3C(=O)[C@@H]2C)cc1

Tested on: DU-145
Experiment: Cell cycle arrest in human DU145 cells assessed as subG1 phase at 0.5 uM after 48 hrs by propidium iodide based flow cytometry (reference value: 9.36 %)
Type: functional
Conditions: not given

SMILES	Activity
Cc1ccc(S(=O)(=O)N2CC(=O)N3Cc4ccccc4[C@@H](OCc4ccccc4)[C@@H]3C2)cc1	8.22%
Cc1ccc(S(=O)(=O)N2C[C@H]3[C@H](OCc4ccccc4)c4ccccc4CN3C(=O)[C@@H]2C)cc1	8.25%

Tested on: DU-145
Experiment: Cell cycle arrest in human DU145 cells assessed as S phase at 1 uM after 48 hrs by propidium iodide based flow cytometry (reference value: 1.65 %)
Type: functional
Conditions: not given

SMILES	Activity
Cc1ccc(S(=O)(=O)N2CC(=O)N3Cc4ccccc4[C@@H](OCc4ccccc4)[C@@H]3C2)cc1	0.9%
Cc1ccc(S(=O)(=O)N2C[C@H]3[C@H](OCc4ccccc4)c4ccccc4CN3C(=O)[C@@H]2C)cc1	1.83%

Tested on: DU-145
Experiment: Induction of apoptosis in human DU145 cells assessed as viable cells at 0.5 uM after 48 hrs by annexin V FITC/PI dual staining assay (reference value: 96.45 %)
Type: functional
Conditions: DU-145, 48 h, read-out: Activity

SMILES	viability at 0.5 µM
Cc1ccc(S(=O)(=O)N2CC(=O)N3Cc4ccccc4[C@@H](OCc4ccccc4)[C@@H]3C2)cc1	90.1%
Cc1ccc(S(=O)(=O)N2C[C@H]3[C@H](OCc4ccccc4)c4ccccc4CN3C(=O)[C@@H]2C)cc1	92.8%

Tested on: DU-145
Experiment: Cell cycle arrest in human DU145 cells assessed as G0/G1 phase at 0.5 uM after 48 hrs by propidium iodide based flow cytometry (reference value: 79.15 %)
Type: functional
Conditions: not given

SMILES	Activity
Cc1ccc(S(=O)(=O)N2CC(=O)N3Cc4ccccc4[C@@H](OCc4ccccc4)[C@@H]3C2)cc1	67.34%
Cc1ccc(S(=O)(=O)N2C[C@H]3[C@H](OCc4ccccc4)c4ccccc4CN3C(=O)[C@@H]2C)cc1	68.53%

Tested on: DU-145
Experiment: Cell cycle arrest in human DU145 cells assessed as S phase at 0.5 uM after 48 hrs by propidium iodide based flow cytometry (reference value: 1.65 %)
Type: functional
Conditions: not given

SMILES	Activity
Cc1ccc(S(=O)(=O)N2CC(=O)N3Cc4ccccc4[C@@H](OCc4ccccc4)[C@@H]3C2)cc1	2.64%
Cc1ccc(S(=O)(=O)N2C[C@H]3[C@H](OCc4ccccc4)c4ccccc4CN3C(=O)[C@@H]2C)cc1	2.8%

Tested on: DU-145
Experiment: Induction of apoptosis in human DU145 cells assessed as necrotic cells at 1 uM after 48 hrs by annexin V FITC/PI dual staining assay (reference value: 0.31 %)
Type: functional
Conditions: not given

SMILES	Activity
Cc1ccc(S(=O)(=O)N2CC(=O)N3Cc4ccccc4[C@@H](OCc4ccccc4)[C@@H]3C2)cc1	4.48%
Cc1ccc(S(=O)(=O)N2C[C@H]3[C@H](OCc4ccccc4)c4ccccc4CN3C(=O)[C@@H]2C)cc1	4.7%

Tested on: DU-145
Experiment: Cell cycle arrest in human DU145 cells assessed as subG1 phase at 1 uM after 48 hrs by propidium iodide based flow cytometry (reference value: 9.36 %)
Type: functional
Conditions: not given

SMILES	Activity
Cc1ccc(S(=O)(=O)N2CC(=O)N3Cc4ccccc4[C@@H](OCc4ccccc4)[C@@H]3C2)cc1	5.02%
Cc1ccc(S(=O)(=O)N2C[C@H]3[C@H](OCc4ccccc4)c4ccccc4CN3C(=O)[C@@H]2C)cc1	6.74%

Tested on: DU-145
Experiment: Induction of apoptosis in human DU145 cells assessed as DNA fragmentation at 0.5 uM after 48 hrs by agarose gel electrophoresis
Type: functional, cell-based
Conditions: not given
In short: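 DU-145 cells (1 × 10⁶) seeded, then treated 24 h later for 48 h. Lysate cleared, then digested with SDS/RNase A (2 h, 56 °C) and proteinase K (2 h, 37 °C). DNA precipitated with ammonium acetate and ice-cold ethanol, dissolved in TE. Laddering resolved on 2% agarose.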

SMILES	Activity
Cc1ccc(S(=O)(=O)N2CC(=O)N3Cc4ccccc4[C@@H](OCc4ccccc4)[C@@H]3C2)cc1	Active
Cc1ccc(S(=O)(=O)N2C[C@H]3[C@H](OCc4ccccc4)c4ccccc4CN3C(=O)[C@@H]2C)cc1	Active

Tested on: DU-145
Experiment: Induction of apoptosis in human DU145 cells assessed as late apoptotic cells at 0.5 uM after 48 hrs by annexin V FITC/PI dual staining assay (reference value: 2.47 %)
Type: functional
Conditions: not given

SMILES	Activity
Cc1ccc(S(=O)(=O)N2CC(=O)N3Cc4ccccc4[C@@H](OCc4ccccc4)[C@@H]3C2)cc1	6.47%
Cc1ccc(S(=O)(=O)N2C[C@H]3[C@H](OCc4ccccc4)c4ccccc4CN3C(=O)[C@@H]2C)cc1	4.45%

Tested on: DU-145
Experiment: Cell cycle arrest in human DU145 cells assessed as G0/G1 phase at 1 uM after 48 hrs by propidium iodide based flow cytometry (reference value: 79.15 %)
Type: functional
Conditions: not given

SMILES	Activity
Cc1ccc(S(=O)(=O)N2CC(=O)N3Cc4ccccc4[C@@H](OCc4ccccc4)[C@@H]3C2)cc1	46.74%
Cc1ccc(S(=O)(=O)N2C[C@H]3[C@H](OCc4ccccc4)c4ccccc4CN3C(=O)[C@@H]2C)cc1	46.67%

Tested on: HeLa
Experiment: Anticancer activity against human HeLa cells after 48 hrs by MTT assay
Type: functional, cell-based
Conditions: not given
In short: as §1

IC50	SMILES
3.16 µM	Cc1ccc(S(=O)(=O)N2CC(=O)N3Cc4ccccc4[C@@H](OCc4ccccc4)[C@@H]3C2)cc1
7.31 µM	Cc1ccc(S(=O)(=O)N2C[C@H]3[C@H](OCc4ccccc4)c4ccccc4CN3C(=O)[C@@H]2C)cc1

Tested on: HepG2
Experiment: Anticancer activity against human HepG2 cells after 48 hrs by MTT assay
Type: functional, cell-based
Conditions: HepG2, 48 h
In short: as §1

IC50	SMILES
0.87 µM	Cc1ccc(S(=O)(=O)N2CC(=O)N3Cc4ccccc4[C@@H](OCc4ccccc4)[C@@H]3C2)cc1
1.7 µM	Cc1ccc(S(=O)(=O)N2C[C@H]3[C@H](OCc4ccccc4)c4ccccc4CN3C(=O)[C@@H]2C)cc1

Tested on: DU-145
Experiment: Induction of apoptosis in human DU145 cells assessed as viable cells at 1 uM after 48 hrs by annexin V FITC/PI dual staining assay (reference value: 96.45 %)
Type: functional
Conditions: DU-145, 48 h, read-out: Activity

SMILES	viability at 1 µM
Cc1ccc(S(=O)(=O)N2CC(=O)N3Cc4ccccc4[C@@H](OCc4ccccc4)[C@@H]3C2)cc1	65.6%
Cc1ccc(S(=O)(=O)N2C[C@H]3[C@H](OCc4ccccc4)c4ccccc4CN3C(=O)[C@@H]2C)cc1	69.2%

Tested on: DU-145
Experiment: Induction of apoptosis in human DU145 cells assessed as early apoptotic cells at 0.5 uM after 48 hrs by annexin V FITC/PI dual staining assay (reference value: 0.77 %)
Type: functional
Conditions: not given

SMILES	Activity
Cc1ccc(S(=O)(=O)N2CC(=O)N3Cc4ccccc4[C@@H](OCc4ccccc4)[C@@H]3C2)cc1	2.79%
Cc1ccc(S(=O)(=O)N2C[C@H]3[C@H](OCc4ccccc4)c4ccccc4CN3C(=O)[C@@H]2C)cc1	1.88%

Target: Tubulin
Experiment: Inhibition of tubulin (unknown origin) polymerization by fluorescence assay
Type: protein-complex assay, Homo sapiens
Conditions: not given

IC50	SMILES
1.68 µM	Cc1ccc(S(=O)(=O)N2CC(=O)N3Cc4ccccc4[C@@H](OCc4ccccc4)[C@@H]3C2)cc1
3.55 µM	Cc1ccc(S(=O)(=O)N2C[C@H]3[C@H](OCc4ccccc4)c4ccccc4CN3C(=O)[C@@H]2C)cc1

Tested on: DU-145
Experiment: Induction of apoptosis in human DU145 cells assessed as early apoptotic cells at 1 uM after 48 hrs by annexin V FITC/PI dual staining assay (reference value: 0.77 %)
Type: functional
Conditions: not given

SMILES	Activity
Cc1ccc(S(=O)(=O)N2CC(=O)N3Cc4ccccc4[C@@H](OCc4ccccc4)[C@@H]3C2)cc1	4.15%
Cc1ccc(S(=O)(=O)N2C[C@H]3[C@H](OCc4ccccc4)c4ccccc4CN3C(=O)[C@@H]2C)cc1	4.94%

Tested on: DU-145
Experiment: Anticancer activity against human DU145 cells after 48 hrs by MTT assay
Type: functional, cell-based
Conditions: DU-145, 48 h
In short: as §1

IC50	SMILES
0.72 µM	Cc1ccc(S(=O)(=O)N2CC(=O)N3Cc4ccccc4[C@@H](OCc4ccccc4)[C@@H]3C2)cc1
1.23 µM	Cc1ccc(S(=O)(=O)N2C[C@H]3[C@H](OCc4ccccc4)c4ccccc4CN3C(=O)[C@@H]2C)cc1

Tested on: DU-145
Experiment: Induction of apoptosis in human DU145 cells assessed as activation of caspase 3 at 0.5 to 1 uM after 48 hrs by fluorometric assay relative to control
Type: functional
Conditions: not given
In short: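 DU-145 cells treated for 48 h. Fluorometric caspase-3 kit used: […] substrate added to cell lysate, 1 h at 37 °C. Fluorescence read at excitation 400 nm, emission 505 nm.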

SMILES	fold change (FC)
Cc1ccc(S(=O)(=O)N2CC(=O)N3Cc4ccccc4[C@@H](OCc4ccccc4)[C@@H]3C2)cc1	3
Cc1ccc(S(=O)(=O)N2C[C@H]3[C@H](OCc4ccccc4)c4ccccc4CN3C(=O)[C@@H]2C)cc1	3

Tested on: DU-145
Experiment: Cell cycle arrest in human DU145 cells assessed as G2/M phase at 0.5 uM after 48 hrs by propidium iodide based flow cytometry (reference value: 6.75 %)
Type: functional
Conditions: not given

SMILES	Activity
Cc1ccc(S(=O)(=O)N2CC(=O)N3Cc4ccccc4[C@@H](OCc4ccccc4)[C@@H]3C2)cc1	17.68%
Cc1ccc(S(=O)(=O)N2C[C@H]3[C@H](OCc4ccccc4)c4ccccc4CN3C(=O)[C@@H]2C)cc1	16.96%

Tested on: DU-145
Experiment: Induction of apoptosis in human DU145 cells assessed as late apoptotic cells at 1 uM after 48 hrs by annexin V FITC/PI dual staining assay (reference value: 2.47 %)
Type: functional
Conditions: not given

SMILES	Activity
Cc1ccc(S(=O)(=O)N2CC(=O)N3Cc4ccccc4[C@@H](OCc4ccccc4)[C@@H]3C2)cc1	25.79%
Cc1ccc(S(=O)(=O)N2C[C@H]3[C@H](OCc4ccccc4)c4ccccc4CN3C(=O)[C@@H]2C)cc1	21.14%
